Data taken from ChEMBL document CHEMBL1143835, “Antipropionibacterial activity of BAL19403, a novel macrolide antibiotic” (2007).
≈ marks a conversion by molar mass, not a printed value.

How the values were obtained:
[1] = test system: Cutibacterium acnes; experiment: Antibacterial activity against drug-resistant Propionibacterium acnes SW10 after 48 hrs by broth microdilution method; assay type: functional
Procedure, shortened: (§1)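 Broth microdilution MIC in Wilkins-Chalgren broth without lysed horse blood, following CLSI anaerobe guidelines. Plates were held in anaerobic jars with atmosphere generators (O2 <0.1% by 2.5 h, CO2 >15% by 24 h) at 35 to 37°C for 48 h. Growth was read with an illuminated plate reader and magnifying mirror.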

[2] = test system: Cutibacterium acnes; experiment: Antibacterial activity against drug-resistant Propionibacterium acnes SW16 after 48 hrs by broth microdilution method; assay type: functional; procedure, shortened: as §1
[3] = test system: Cutibacterium acnes; experiment: Antibacterial activity against drug-resistant Propionibacterium acnes SW17 after 48 hrs by broth microdilution method; assay type: functional; procedure, shortened: as §1
[4] = test system: Cutibacterium acnes; experiment: Antibacterial activity against drug-resistant Propionibacterium acnes SW26 after 48 hrs by broth microdilution method; assay type: functional; procedure, shortened: as §1
[5] = test system: Cutibacterium acnes; experiment: Antibacterial activity against drug-resistant Propionibacterium acnes D-04/97 after 48 hrs by broth microdilution method; assay type: functional; procedure, shortened: as §1
[6] = test system: Cutibacterium acnes; experiment: Antibacterial activity against drug-resistant Propionibacterium acnes OK8/97 after 48 hrs by broth microdilution method; assay type: functional; procedure, shortened: as §1
[7] = test system: Cutibacterium acnes; experiment: Antibacterial activity against drug-resistant Propionibacterium acnes EG7NS after 48 hrs by broth microdilution method; assay type: functional; procedure, shortened: as §1
[8] = test system: Cutibacterium acnes; experiment: Antibacterial activity against drug-resistant Propionibacterium acnes EG13NS after 48 hrs by broth microdilution method; assay type: functional; procedure, shortened: as §1
[9] = test system: Propionibacterium granulosum; experiment: Antibacterial activity against drug-resistant Propionibacterium granulosum NCTC-11865 after 48 hrs by broth microdilution method; assay type: functional; details: Cutibacterium granulosum, NCTC-11865, 48 h; procedure, shortened: as §1
[10] = test system: Cutibacterium acnes; experiment: Antibacterial activity against drug-resistant Propionibacterium acnes SW11 after 48 hrs by broth microdilution method; assay type: functional; procedure, shortened: as §1
[11] = test system: Cutibacterium acnes; experiment: Antibacterial activity against drug-resistant Propionibacterium acnes EG3NS after 48 hrs by broth microdilution method; assay type: functional; procedure, shortened: as §1
[12] = test system: Cutibacterium acnes; experiment: Antibacterial activity against drug-resistant Propionibacterium acnes SW3CD after 48 hrs by broth microdilution method; assay type: functional; procedure, shortened: as §1
[13] = test system: Cutibacterium acnes; experiment: Antibacterial activity against drug-resistant Propionibacterium acnes P95 after 48 hrs by broth microdilution method; assay type: functional; procedure, shortened: as §1
[14] = test system: Cutibacterium acnes; experiment: Antibacterial activity against drug-resistant Propionibacterium acnes FG7E after 48 hrs by broth microdilution method; assay type: functional; procedure, shortened: as §1
[15] = test system: Cutibacterium acnes; experiment: Antibacterial activity against drug-resistant Propionibacterium acnes GE4E after 48 hrs by broth microdilution method; assay type: functional; procedure, shortened: as §1
[16] = test system: Cutibacterium acnes; experiment: Antibacterial activity against drug-resistant Propionibacterium acnes SP64E after 48 hrs by broth microdilution method; assay type: functional; procedure, shortened: as §1
[17] = test system: Cutibacterium acnes; experiment: Antibacterial activity against drug-resistant Propionibacterium acnes SW101CDA after 48 hrs by broth microdilution method; assay type: functional; procedure, shortened: as §1
[18] = test system: Cutibacterium acnes; experiment: Antibacterial activity against drug-resistant Propionibacterium acnes P:413 after 48 hrs by broth microdilution method; assay type: functional; procedure, shortened: as §1
[19] = test system: Cutibacterium acnes; experiment: Antibacterial activity against drug-resistant Propionibacterium acnes P322:2 after 48 hrs by broth microdilution method; assay type: functional; procedure, shortened: as §1
[20] = test system: Cutibacterium acnes; experiment: Antibacterial activity against drug-resistant Propionibacterium acnes EG7NS after 72 hrs; assay type: functional
Procedure, shortened: (§2)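 MBC for P. acnes followed MIC assays by standard methodology. Samples were plated on Wilkins-Chalgren agar, incubated anaerobically in GENbox jars at 35 to 37°C, and examined for growth after 72 h.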

[21] = test system: Cutibacterium acnes; experiment: Antibacterial activity against drug-resistant Propionibacterium acnes SW3CD after 72 hrs; assay type: functional; procedure, shortened: as §2
[22] = test system: Cutibacterium acnes; experiment: Antibacterial activity against drug-resistant Propionibacterium acnes P95 after 72 hrs; assay type: functional; procedure, shortened: as §2
[23] = test system: Cutibacterium acnes; experiment: Antibacterial activity against drug-resistant Propionibacterium acnes SW101T after 72 hrs; assay type: functional; procedure, shortened: as §2
[24] = test system: Cutibacterium acnes; experiment: Antibacterial activity against drug-resistant Propionibacterium acnes GE4E after 72 hrs; assay type: functional; procedure, shortened: as §2
[25] = test system: Cutibacterium acnes; experiment: MBC/MIC ratio of Propionibacterium acnes SW101T; assay type: functional
Procedure, shortened: (§3)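 MIC by CLSI broth microdilution in Wilkins-Chalgren broth in anaerobic jars (O2 <0.1%, CO2 >15%), read after 48 h at 35–37°C on an illuminated plate reader. For MBC, samples were plated onto Wilkins-Chalgren agar and incubated anaerobically for 72 h at 35–37°C before growth was scored.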

[26] = test system: Cutibacterium acnes; experiment: MBC/MIC ratio of Propionibacterium acnes GE4E; assay type: functional; procedure, shortened: as §3
[27] = test system: Corynebacterium jeikeium; experiment: Antibacterial activity against Corynebacterium jeikeium after 48 hrs by broth microdilution method; assay type: functional
Procedure, shortened: (§4)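 Broth microdilution per CLSI in cation-adjusted Mueller-Hinton broth supplemented with 0.5% (vol/vol) Tween 80. Plates incubated at 35°C in ambient air for 44 to 48 h, then read visually. MICs in μg/ml; a geometric mean MIC was calculated across the corynebacterial strains.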

[28] = test system: Corynebacterium diphtheriae; experiment: Antibacterial activity against Corynebacterium diphtheriae after 48 hrs by broth microdilution method; assay type: functional; procedure, shortened: as §4
[29] = test system: Corynebacterium amycolatum; experiment: Antibacterial activity against Corynebacterium amycolatum after 48 hrs by broth microdilution method; assay type: functional; procedure, shortened: as §4
[30] = test system: Corynebacterium minutissimum; experiment: Antibacterial activity against Corynebacterium minutissimum after 48 hrs by broth microdilution method; assay type: functional; procedure, shortened: as §4
[31] = test system: Staphylococcus epidermidis; experiment: Antibacterial activity against Staphylococcus epidermidis after 48 hrs by broth microdilution method; assay type: functional
[32] = test system: Staphylococcus aureus; experiment: Antibacterial activity against methicillin-susceptible Staphylococcus aureus after 48 hrs by broth microdilution method; assay type: functional
[33] = Antibacterial activity against Streptococcus dysgalactiae subsp. dysgalactiae after 48 hrs by broth microdilution method; assay type: functional
[34] = test system: Streptococcus equi subsp. zooepidemicus; experiment: Antibacterial activity against Streptococcus equi subsp. zooepidemicus after 48 hrs by broth microdilution method; assay type: functional
[35] = test system: Cutibacterium acnes; experiment: Antibacterial activity against drug-resistant Propionibacterium acnes P401:5 after 48 hrs by broth microdilution method; assay type: functional; procedure, shortened: as §1
[36] = test system: Cutibacterium acnes; experiment: Antibacterial activity against drug-resistant Propionibacterium acnes P425:1 after 48 hrs by broth microdilution method; assay type: functional; procedure, shortened: as §1
[37] = test system: Cutibacterium acnes; experiment: Antibacterial activity against drug-resistant Propionibacterium acnes P429:1 (SC) after 48 hrs by broth microdilution method; assay type: functional; procedure, shortened: as §1
[38] = test system: Cutibacterium acnes; experiment: Antibacterial activity against drug-resistant Propionibacterium acnes P429:1 (BC) after 48 hrs by broth microdilution method; assay type: functional; procedure, shortened: as §1
[39] = test system: Cutibacterium acnes; experiment: Antibacterial activity against drug-resistant Propionibacterium acnes SW54EA after 48 hrs by broth microdilution method; assay type: functional; procedure, shortened: as §1
[40] = test system: Cutibacterium acnes; experiment: Antibacterial activity against drug-resistant Propionibacterium acnes SW101T after 48 hrs by broth microdilution method; assay type: functional; procedure, shortened: as §1
[41] = test system: Cutibacterium acnes; experiment: Antibacterial activity against drug-resistant Propionibacterium acnes GE46EB after 48 hrs by broth microdilution method; assay type: functional; procedure, shortened: as §1
[42] = test system: Streptococcus pyogenes; experiment: Antibacterial activity against Streptococcus pyogenes after 20 to 24 hrs by broth microdilution method
[43] = test system: Staphylococcus aureus; experiment: Antibacterial activity against methicillin-resistant Staphylococcus aureus after 20 to 24 hrs by broth microdilution method
[44] = test system: Propionibacterium granulosum; experiment: Antibacterial activity against drug-resistant Propionibacterium granulosum QK6/92 after 48 hrs by broth microdilution method
[45] = test system: Staphylococcus aureus; experiment: Antibacterial activity against borderline oxacillin-resistant Staphylococcus aureus after 20 to 24 hrs by broth microdilution method

With `CC[C@H]1OC(=O)[C@H](C)[C@@H](O[C@H]2C[C@@](C)(OC)[C@@H](O)[C@H](C)O2)[C@H](C)[C@@H](O[C@@H]2O[C@H](C)C[C@H](N(C)C)[C@H]2O)[C@](C)(OC)C[C@@H](C)C(=O)[C@H](C)[C@H]2[C@H](SCCn3cnc4cccnc43)C(=O)O[C@@]21C` the MIC [1] was ≤ 0.06 µg/mL, the MIC [2] was ≤ 0.06 µg/mL and the MIC [3] was ≤ 0.06 µg/mL. The MIC [4] was ≤ 0.06 µg/mL, the MIC [5] was ≤ 0.06 µg/mL and the MIC [6] was ≤ 0.06 µg/mL. The MIC [7] was ≤ 0.06 µg/mL, the MIC [8] was ≤ 0.06 µg/mL and the MIC [9] was ≤ 0.06 µg/mL. The MIC [10] was ≤ 0.06 µg/mL, the MIC [11] was ≤ 0.06 µg/mL and the MIC [12] was ≤ 0.06 µg/mL. For the same compound, the MIC [13] was ≤ 0.06 µg/mL, the MIC [14] was 0.5 µg/mL (≈ 0.527 µM) and the MIC [15] was 128 µg/mL (≈ 135 µM). The MIC [16] was ≥ 256 µg/mL, the MIC [17] was 64 µg/mL (≈ 67.4 µM) and the MIC [18] was ≤ 0.06 µg/mL. The MIC [19] was 0.25 µg/mL (≈ 0.263 µM), the MBC [20] was ≤ 0.06 µg/mL and the MBC [21] was ≤ 0.06 µg/mL. The MBC [22] was ≤ 0.06 µg/mL, the MBC [23] was > 32 µg/mL and the MBC [24] was ≥ 256 µg/mL. For the same compound, the Ratio [25] was >8, the Ratio [26] was “>=2” and the MIC [27] was 0.88 µg/mL (≈ 0.927 µM). It also gave an MIC [28] of 0.88 µg/mL (≈ 0.927 µM), an MIC [29] of 0.88 µg/mL (≈ 0.927 µM) and an MIC [30] of 0.88 µg/mL (≈ 0.927 µM). It also gave an MIC [31] of 4.24 µg/mL (≈ 4.47 µM), an MIC [32] of 4.32 µg/mL (≈ 4.55 µM) and an MIC [33] of 0.12 µg/mL (≈ 0.126 µM). The MIC [34] was 0.08 µg/mL (≈ 0.0843 µM), the MIC [35] was ≤ 0.06 µg/mL and the MIC [36] was 4 µg/mL (≈ 4.21 µM). For the same compound, the MIC [37] was ≤ 0.06 µg/mL, the MIC [38] was 0.5 µg/mL (≈ 0.527 µM) and the MIC [39] was 0.5 µg/mL (≈ 0.527 µM). The MIC [40] was 4 µg/mL (≈ 4.21 µM), the MIC [41] was 256 µg/mL (≈ 270 µM) and the MIC [42] was 0.19 µg/mL (≈ 0.2 µM). For the same compound, the MIC [43] was 4.32 µg/mL (≈ 4.55 µM), the MIC [44] was 0.125 µg/mL (≈ 0.132 µM) and the MIC [45] was 4.32 µg/mL (≈ 4.55 µM).
